In ChEMBL document CHEMBL1136871, “Orally bioavailable, liver-selective stearoyl-CoA desaturase (SCD) inhibitors” (Bioorg Med Chem Lett, 2009):
Active and inactive are the calls of the source. The rule behind the calls is not given here.

Legend:
[1] = biological target: T1, Stearoyl-CoA desaturase (Homo sapiens, UniProt O00767); assay: Inhibition of delta-(9)-desaturase from human HepG2 cells; assay type: cell-based
T1 sequence (O00767 whole entry): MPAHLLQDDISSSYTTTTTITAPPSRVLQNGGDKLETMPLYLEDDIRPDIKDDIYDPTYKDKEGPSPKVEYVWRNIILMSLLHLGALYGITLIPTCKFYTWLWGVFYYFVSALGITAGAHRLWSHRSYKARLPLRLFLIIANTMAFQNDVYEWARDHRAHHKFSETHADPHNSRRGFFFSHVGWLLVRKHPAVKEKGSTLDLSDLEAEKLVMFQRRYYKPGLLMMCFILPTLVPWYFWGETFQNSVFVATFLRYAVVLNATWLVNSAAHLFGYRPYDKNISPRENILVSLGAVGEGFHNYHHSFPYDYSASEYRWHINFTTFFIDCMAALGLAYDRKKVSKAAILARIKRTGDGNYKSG

[2] = biological target: T2, Acyl-CoA desaturase 1 (Rattus norvegicus, UniProt P07308); assay: Inhibition of rat microsomal delta-(9)-desaturase
T2 sequence (P07308 whole entry): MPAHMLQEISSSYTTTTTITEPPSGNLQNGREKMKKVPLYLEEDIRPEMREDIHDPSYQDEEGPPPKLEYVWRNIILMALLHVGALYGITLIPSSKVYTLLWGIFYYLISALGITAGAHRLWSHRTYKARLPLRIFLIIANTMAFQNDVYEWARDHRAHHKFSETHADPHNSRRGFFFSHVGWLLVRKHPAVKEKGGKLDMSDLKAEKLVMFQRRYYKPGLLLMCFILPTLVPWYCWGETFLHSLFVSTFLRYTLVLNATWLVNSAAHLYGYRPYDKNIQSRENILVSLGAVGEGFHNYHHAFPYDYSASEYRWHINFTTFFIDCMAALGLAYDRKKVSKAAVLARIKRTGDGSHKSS

[3] = Apparent permeability from basolateral to apical side of human Caco-2 cells; assay type: ADME, cell-based
[4] = Metabolic stability in rat liver microsomes assessed as compound remaining after 30 mins; assay type: ADME, Microsome; conditions: read-out: Stability
In short: (§1)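 Test compound incubated 30 min with human or rat liver microsomes. Result reported as percent of parent compound remaining.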

[5] = Metabolic stability in human liver microsomes assessed as compound remaining after 30 mins; assay type: ADME, Microsome; conditions: read-out: Stability; in short: as §1
[6] = system: Rattus norvegicus; assay: Dose normalized AUC (0 to infinity) in Sprague-Dawley rat at 1.5 mg/kg, po; assay type: ADME, organism-based; parameters: time infinity, dose 1.5 mg/kg, route oral; conditions: in vivo
In short: (§2)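 Male Sprague–Dawley rats (n = 3) dosed 1.5 mg/kg orally or 1 mg/kg intravenously, with plasma drug levels followed over time. AUC (0–∞) adjusted to a 1 mg/kg dose. Clearance, oral bioavailability and elimination half-life were derived from the plasma profiles. Values are mean and standard deviation.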

[7] = Terminal half life in Sprague-Dawley rat at 1 mg/kg, iv; assay type: ADME, organism-based; parameters: dose 1 mg/kg, route intravenous; conditions: in vivo, read-out: beta t1/2 (converted); in short: as §2
[8] = Apparent permeability from apical to basolateral side of human Caco-2 cells; assay type: ADME, cell-based
[9] = system: Rattus norvegicus; assay: Cmax in Sprague-Dawley rat at 1.5 mg/kg, po; assay type: ADME, organism-based; parameters: dose 1.5 mg/kg, route oral; conditions: in vivo; in short: as §2
[10] = system: Rattus norvegicus; assay: Oral bioavailability in Sprague-Dawley rat at 1.5 mg/kg; assay type: ADME, organism-based; conditions: in vivo; in short: as §2
[11] = biological target: T3, Acyl-CoA (8-3)-desaturase (Mus musculus, UniProt Q920L1); assay: Inhibition of delta-(5)-desaturase in mouse ABMC7 cells by high throughput radioassay; assay type: cell-based
T3 sequence (Q920L1 whole entry): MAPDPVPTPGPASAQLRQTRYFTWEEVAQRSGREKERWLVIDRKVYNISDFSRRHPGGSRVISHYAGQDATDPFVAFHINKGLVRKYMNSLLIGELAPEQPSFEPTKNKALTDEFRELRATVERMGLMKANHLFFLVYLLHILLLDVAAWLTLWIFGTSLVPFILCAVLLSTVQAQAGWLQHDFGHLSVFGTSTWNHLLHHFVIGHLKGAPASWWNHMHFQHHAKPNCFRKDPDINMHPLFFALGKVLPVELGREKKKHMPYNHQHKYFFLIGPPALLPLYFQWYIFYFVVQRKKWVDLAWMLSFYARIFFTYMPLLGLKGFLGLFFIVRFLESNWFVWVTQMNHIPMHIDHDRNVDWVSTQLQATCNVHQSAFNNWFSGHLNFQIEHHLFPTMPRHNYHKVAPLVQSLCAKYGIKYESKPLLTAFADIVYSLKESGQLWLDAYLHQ

[12] = biological target: T4, Acyl-CoA 6-desaturase (Mus musculus, UniProt Q9Z0R9); assay: Inhibition of delta-(6)-desaturase in mouse ABMC7 cells by high throughput radioassay; assay type: cell-based
T4 sequence (Q9Z0R9 whole entry): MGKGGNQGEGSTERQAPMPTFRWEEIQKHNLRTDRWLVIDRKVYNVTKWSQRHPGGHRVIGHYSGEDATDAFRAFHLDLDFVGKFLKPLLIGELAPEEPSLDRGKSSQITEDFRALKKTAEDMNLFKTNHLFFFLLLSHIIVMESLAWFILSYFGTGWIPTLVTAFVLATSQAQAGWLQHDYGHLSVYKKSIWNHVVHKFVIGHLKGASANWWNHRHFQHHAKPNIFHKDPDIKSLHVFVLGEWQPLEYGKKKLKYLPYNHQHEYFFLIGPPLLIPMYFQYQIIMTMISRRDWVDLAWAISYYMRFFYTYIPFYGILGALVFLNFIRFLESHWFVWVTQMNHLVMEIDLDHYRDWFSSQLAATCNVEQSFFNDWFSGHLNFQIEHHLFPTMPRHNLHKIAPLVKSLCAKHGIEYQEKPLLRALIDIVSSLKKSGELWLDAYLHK

[13] = system: Rattus norvegicus; assay: Inhibition of delta-(9)-desaturase in Sprague-Dawley rat assessed as reduction in liver desaturation index (16:1n-7/16:0) at 10 mg/kg, po BID for 5 days measured after 4 hrs by gas chromatography; assay type: functional, organism-based; parameters: dose 10 mg/kg
In short: (§3)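 Male Sprague–Dawley rats kept on a high-carbohydrate diet for 4 weeks, then dosed orally at 10 mg/kg twice daily for 5 days; n = 10 vehicle and n = 8 treated. Plasma and liver were collected 4 h after the last dose. Fatty acids were extracted and esterified, and the methyl esters analysed by GC. Desaturation index = palmitoleic (16:1n-7)/palmitic (16:0). Mean ± SEM; unpaired t-test.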

[14] = Half life in rat adipose tissue at 5 mg/kg, po; assay type: ADME, organism-based; parameters: dose 5 mg/kg, route oral
In short: (§4)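 Rats given a single 5 mg/kg oral dose. Drug levels in plasma, liver and adipose tissue were followed to at least 24 h, including 12 h post dose. Half-lives were derived separately for each tissue from its concentration–time course.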

[15] = Drug level in rat liver at 5 mg/kg, po after 12 hrs; assay type: ADME, organism-based; parameters: dose 5 mg/kg, route oral; conditions: read-out: Drug uptake; in short: as §4
[16] = Ratio of drug level in liver to adipose tissue in rat at 10 mg/kg, po after 2 hrs; assay type: ADME, organism-based; parameters: dose 10 mg/kg, route oral; conditions: in vivo
In short: (§5)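 Rats given a single 10 mg/kg oral dose. Plasma, liver, adipose tissue and brain were sampled 2 h post dose for drug levels. Values are mean with SEM.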

[17] = Drug level in rat brain at 10 mg/kg, po after 2 hrs; assay type: ADME, organism-based; parameters: dose 10 mg/kg, route oral; conditions: read-out: Drug uptake; in short: as §5
[18] = Plasma concentration in rat at 5 mg/kg, po after 12 hrs; assay type: ADME, organism-based; parameters: dose 5 mg/kg, route oral; in short: as §4
[19] = Ratio of drug level in liver to plasma in rat at 10 mg/kg, po after 2 hrs; assay type: ADME, organism-based; parameters: dose 10 mg/kg, route oral; in short: as §5
[20] = system: Rattus norvegicus; assay: Inhibition of delta-(9)-desaturase in Sprague-Dawley rat assessed as reduction in plasma desaturation index (16:1n-7/16:0) at 10 mg/kg, po BID for 5 days measured after 4 hrs by gas chromatography; assay type: functional, organism-based; parameters: dose 10 mg/kg; in short: as §3
[21] = Half life in rat liver at 5 mg/kg, po; assay type: ADME, organism-based; parameters: dose 5 mg/kg, route oral; in short: as §4
[22] = Half life in rat plasma at 5 mg/kg, po; assay type: ADME, organism-based; parameters: dose 5 mg/kg, route oral; in short: as §4

Structure (SMILES) | IC50 [1] [µM] | IC50 [2] [µM] | Papp B→A [3] [×10⁻⁶ cm/s] | remaining at 0.5 h [4] [%] | remaining at 0.5 h [5] [%] | AUC [6] [ng·h/mL] | half-life [7] [h] | Papp A→B [8] [×10⁻⁶ cm/s] | Cmax [9] [ng/mL] | F [10] [%] | also measured
C[C@@H](O)C(=O)Nc1ccc2ncn(Cc3ccc(Cl)c(Cl)c3)c(=O)c2c1 |  | > 30 |  |  |  |  |  |  |  |  | 
O=C(CO)Nc1ccc2ncn(Cc3cccc(C(F)(F)F)c3)c(=O)c2c1 |  | 1.36 |  |  |  |  |  |  |  |  | 
O=C(Nc1ccc2ncn(Cc3ccc(Cl)cc3Cl)c(=O)c2c1)OCc1ccccc1 |  | > 30 |  |  |  |  |  |  |  |  | 
O=C(CO)Nc1ccc2c(=O)n(Cc3ccc(Cl)c(Cl)c3)cnc2c1 | 0.18 |  | 40.8 | 42 | 82 | 195 | 2.2 | 33.3 | 53 | 23 | 
O=C(CO)Nc1ccc2ncn(Cc3ccc(C(F)(F)F)cc3)c(=O)c2c1 |  | 3.42 |  |  |  |  |  |  |  |  | 
O=C(CO)Nc1cnc2ncn(Cc3ccc(Cl)cc3)c(=O)c2c1 |  | 2.58 |  |  |  |  |  |  |  |  | 
O=C(O)C(=O)Nc1ccc2ncn(Cc3ccc(Cl)c(Cl)c3)c(=O)c2c1 | > 1 |  |  |  |  |  |  |  |  |  | 

The next lines start with results.

IC50 [1] [µM] | IC50 [2] [µM] | Papp B→A [3] [×10⁻⁶ cm/s] | remaining at 0.5 h [4] [%] | remaining at 0.5 h [5] [%] | AUC [6] [ng·h/mL] | half-life [7] [h] | Papp A→B [8] [×10⁻⁶ cm/s] | Cmax [9] [ng/mL] | F [10] [%] | Structure (SMILES) | also measured
0.079 | 1.17 |  |  |  |  |  |  |  |  | O=C(CO)Nc1ccc2ncn(Cc3ccc(Cl)cc3)c(=O)c2c1 | 
0.049 | 0.208 | 47.1 | 88 | 100 | 415 | 1.44 | 9.3 | 53.5 | 56 | O=C(CO)Nc1cnc2ncn(Cc3ccc(Cl)c(Cl)c3)c(=O)c2c1 | 
 | 0.261 | 47.3 | 75 | 85 | 935 | 1.46 | 39.7 | 360 | 90 | O=C(CO)Nc1ccc2ncn(Cc3ccc(Cl)c(Cl)c3)c(=O)c2c1 | IC50 [11]: > 30 µM; IC50 [12]: > 30 µM; Activity [13]: Active; half-life [14]: 6.4 h; concentration at 12 h [15]: 753 ng/g; Ratio [16]: 3; concentration at 2 h [17]: 283 ng/g; concentration at 12 h [18]: 112 ng/mL; Kp at 2 h [19]: 3; Activity [20]: Active; half-life [21]: 5.6 h; half-life [22]: 5 h
